Tests used:
[1] = biological target: D(2) dopamine receptor (Rattus norvegicus) (UniProt P61169); experiment: Inhibition of [3H]-spiperone binding to dopamine receptor D2 of rat limbic structures at 1 uM.; conditions: Limbic system
Rattus norvegicus [2] = organism: Rattus norvegicus; experiment: Anti-psychotic activity from the ability to block discrete trial conditioned avoidance response (CAR) of rats.; assay type: functional
Outline: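 Discrete-trial conditioned avoidance in male CD rats kept at about 400–450 g body weight. Dosing was ip or po, 30 min before testing, with at least five rats per dose (20 or 40 mg/kg, or a dose range). Computer recorded intertrial, avoidance and escape responses and no-response trials. Avoidance-block trials were taken as % of total trials, with control avoidance set at 100%. AB50 came from a least-squares dose-effect regression line.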

[3] = biological target: T1, 5-hydroxytryptamine receptor 1A (Rattus norvegicus) (UniProt P19327); experiment: In vitro ability to inhibit [3H]8-OH-DPAT binding to 5-hydroxytryptamine 1A receptor of rat hippocampus at 1 uM; assay type: tissue-based
T1 sequence (whole entry): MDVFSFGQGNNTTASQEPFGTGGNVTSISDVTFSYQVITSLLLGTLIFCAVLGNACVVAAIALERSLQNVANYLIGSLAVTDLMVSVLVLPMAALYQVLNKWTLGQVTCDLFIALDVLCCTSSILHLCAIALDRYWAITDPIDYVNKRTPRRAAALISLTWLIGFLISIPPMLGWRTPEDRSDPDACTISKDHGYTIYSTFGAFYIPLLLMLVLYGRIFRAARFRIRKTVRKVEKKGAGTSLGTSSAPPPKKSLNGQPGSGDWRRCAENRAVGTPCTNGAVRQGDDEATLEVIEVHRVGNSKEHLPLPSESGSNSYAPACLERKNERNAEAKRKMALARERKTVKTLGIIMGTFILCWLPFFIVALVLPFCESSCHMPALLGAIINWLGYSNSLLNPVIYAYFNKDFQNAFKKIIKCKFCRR

[4] = biological target: D(2) dopamine receptor (Rattus norvegicus) (UniProt P61169); experiment: Inhibition of [3H]spiperone binding to Dopamine receptor D2 of rat limbic structures; assay type: tissue-based; set-up: concentration or dose not given beside the values; conditions: Limbic system, concentration not given here
Rattus norvegicus [5] = experiment: Compound was tested for antagonism of apomorphine-induced stereotyped behavior, after intraperitoneal dosing.; assay type: functional; conditions: ip
Outline: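 High-dose apomorphine-induced stereotyped behavior procedure. Test agents were given ip at doses up to 60 mg/kg.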

Rattus norvegicus [6] = experiment: Compound was tested for antagonism of apomorphine-induced climbing behavior, after intraperitoneal dosing.; assay type: functional; conditions: ip
[7] = biological target: T1, 5-hydroxytryptamine receptor 1A (Rattus norvegicus); experiment: In vitro ability to inhibit [3H]-8-OH-DPAT binding to 5-hydroxytryptamine 1A receptor of rat hippocampus at 1 uM; assay type: tissue-based

Sequence of D(2) dopamine receptor (Rattus norvegicus) (P61169 whole entry): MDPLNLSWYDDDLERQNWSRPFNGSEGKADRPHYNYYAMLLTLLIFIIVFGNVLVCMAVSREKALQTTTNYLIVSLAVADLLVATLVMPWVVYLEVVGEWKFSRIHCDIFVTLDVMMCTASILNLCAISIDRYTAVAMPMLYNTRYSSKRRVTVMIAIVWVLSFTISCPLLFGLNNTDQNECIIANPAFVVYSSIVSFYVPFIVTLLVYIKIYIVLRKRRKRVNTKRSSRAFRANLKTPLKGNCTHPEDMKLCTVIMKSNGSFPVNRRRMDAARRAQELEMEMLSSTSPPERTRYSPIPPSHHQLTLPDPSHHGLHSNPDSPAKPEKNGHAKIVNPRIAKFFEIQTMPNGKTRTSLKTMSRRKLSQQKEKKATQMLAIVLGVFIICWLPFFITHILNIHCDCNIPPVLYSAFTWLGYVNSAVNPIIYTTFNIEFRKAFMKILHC

Compound	inhibition [4]	AB50 (Rattus norvegicus [2])	other results
Cl.O=C1[C@H]2C3CCC(O3)[C@H]2S(=O)(=O)N1CCCCc1ccncc1 (stereo partly specified)	–	40 mg/kg	inhibition [1]: 3%; inhibition [3]: 0%
CC1CC(=O)N(CCCCN2CCN(c3ncccn3)CC2)S(=O)(=O)N1.Cl (stereo unspecified)	–	40 mg/kg	–
Cl.O=C1c2cscc2S(=O)(=O)N1CCCCN1CCN(c2cncc(Cl)n2)CC1	–	>40 mg/kg	–
Cl.Cl.O=c1c2ccccc2[s+]([O-])n1CCCCN1CCN(c2ncccn2)CC1 (stereo unspecified)	–	40 mg/kg	inhibition [1]: 3%; inhibition [3]: 43%
Cl.Cl.Cl.O=C1c2cscc2S(=O)(=O)N1CCCCN1CCN(c2ccc(Cl)nn2)CC1	–	>40 mg/kg	–
Cl.Cl.O=C1C2C3CCC(O3)C2S(=O)(=O)N1CCCCN1CCN(c2ncccn2)CC1 (stereo unspecified)	–	>40 mg/kg	inhibition [1]: 0%; ED50 (Rattus norvegicus [5]): 34 mg/kg; ED50 (Rattus norvegicus [6]): 16 mg/kg
Cl.Cl.O=C1C2C3C=CC(C4CC34)C2S(=O)(=O)N1CCCCN1CCN(c2ncccn2)CC1 (stereo unspecified)	–	40 mg/kg	–
Cl.Cl.O=C1N(CCCCN2CCN(c3ncccn3)CC2)S(=O)(=O)NC12CCCCC2	–	40 mg/kg	–
Cl.Cl.O=C1C2C3C=CC(CC3)C2S(=O)(=O)N1CCCCN1CCN(c2ncccn2)CC1 (stereo unspecified)	–	40 mg/kg	–
Cl.O=C1c2ccccc2S(=O)(=O)N1CCCCN1CCN(c2nccnc2Cl)CC1	–	40 mg/kg	–
Cl.O=C1C2C3CCC(CC3)C2S(=O)(=O)N1CCCCC1CCN(c2cncc(Cl)n2)CC1 (stereo unspecified)	0%	>40 mg/kg	inhibition [7]: 7%
Cl.O=C1c2cscc2S(=O)(=O)N1CCCCN1CCN(c2nccnc2Cl)CC1	–	>40 mg/kg	–
Cl.Cl.O=C1c2cscc2S(=O)(=O)N1CCCCN1CCN(c2ncccn2)CC1	–	>20 mg/kg	–
CC1=C(C)CC2C(C1)C(=O)N(CCCCc1ccncc1)S2(=O)=O.Cl (stereo unspecified)	–	>40 mg/kg	inhibition [1]: 56%; inhibition [3]: 8%

Now from value to molecule, other results behind:

inhibition [4]	Compound	AB50 (Rattus norvegicus [2])	other results
0%	Cl.O=C1C2C3C=CC(CC3)C2S(=O)(=O)N1CCCCc1ccncc1 (stereo unspecified)	>40 mg/kg	inhibition [3]: 35%
3%	Cl.Cl.Cl.O=C1C2C3C=CC(C3)C2S(=O)(=O)N1CCCCN1CCN(c2ccc(Cl)nn2)CC1 (stereo unspecified)	>40 mg/kg	–
8%	Cl.Cl.O=C1c2ccccc2S(=O)(=O)N1CCCCN1CC2CN(Cc3ccccc3)CC2C1 (stereo unspecified)	>40 mg/kg	–
10%	Cl.O=C1[C@@H]2C3CCC(O3)[C@@H]2S(=O)(=O)N1CCCCN1CCN(c2cncc(Cl)n2)CC1 (stereo partly specified)	40 mg/kg	inhibition [7]: 54%
1%	Cl.O=C1C2C3C=CC(C3)C2S(=O)(=O)N1CCCCc1ccncc1 (stereo unspecified)	40 mg/kg	–
21%	CC1=C(C)CC2C(C1)C(=O)N(CCCCN1CCN(c3ncccn3)CC1)S2(=O)=O.Cl.Cl (stereo unspecified)	40 mg/kg	–
6%	Cl.O=C1c2ccccc2S(=O)(=O)N1CCCCN1CCN(c2cncc(Cl)n2)CC1	40 mg/kg	–
0%	Cl.O=C1c2ccccc2S(=O)(=O)N1CCCCN1CCn2cccc2C1	>40 mg/kg	–
4%	CC1CC(=O)N(CCCCN2CCN(c3cncc(Cl)n3)CC2)S(=O)(=O)N1.Cl.Cl.Cl (stereo unspecified)	32 mg/kg	inhibition [7]: 61%
1%	Cl.Cl.Cl.O=C1C2C3C=CC(C3)C2S(=O)(=O)N1CCCCN1CCN(c2cncc(Cl)n2)CC1 (stereo unspecified)	40 mg/kg	–
0%	Cl.O=c1c2ccccc2[s+]([O-])n1CCCCN1CCN(c2cncc(Cl)n2)CC1 (stereo unspecified)	40 mg/kg	inhibition [7]: 44%

Source: ChEMBL document CHEMBL1124456, “Synthesis and structure-activity relationship of substituted tetrahydro- and hexahydro-1,2-benzisothiazol-3-one 1,1-dioxides and thiadiazinones: potential anxiolytic agents” (J Med Chem, 1989)
